The values that follow come from ChEMBL document CHEMBL3102696, “Synthesis/biological evaluation of hydroxamic acids and their prodrugs as inhibitors for Botulinum neurotoxin A light chain” (Bioorg Med Chem, 2014).

The structures appear in SMILES notation. pEC50, pIC50, pKi: −log10 of the molar value. Active and inactive are the calls of the source. The calls are words filed in the database; no cut-off is given here. Bounds are passed on as bounds.

In general, pEC50 refers to −log10 of the EC50, conventionally taken in molar units. Higher therefore signals a small EC50. Broadly, the pIC50 is the IC50 on a negative log10 scale, so that one unit is a factor of ten. Read a high pIC50 as a low IC50. Broadly, the pKi is −log10 of the Ki, conventionally taken in molar units.

Data set [1] deals with T1, Botulinum neurotoxin type A (Clostridium botulinum, UniProt P0DPI0). On the set-up: species or system Hall A hyper.
In data set [2] the target is Botulinum neurotoxin type A (Clostridium botulinum) (UniProt P0DPI0). The note with it: Hall A hyper.
The nature of data set [3]: Cytotoxicity against human induced pluripotent stem cell-derived neurons at 1 mM. The note with it: induced pluripotent stem cell-derived neuron, 1000 µM.
Data set [4] in a line: Cytotoxicity against human induced pluripotent stem cell-derived neurons at 200 uM. The note with it: induced pluripotent stem cell-derived neuron.
In data set [5] the target is T1, Botulinum neurotoxin type A. As to the kind of experiment: Inhibition of Clostridium botulinum BoNT/A light chain (1 to 425 amino acids) by FRET method. The procedure, abridged: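 Recombinant truncated light chain (residues 1–425) at 37 nM, incubated with SNAPtide, a 13mer SNAP-25 pseudosubstrate carrying a FITC fluorophore and a DABCYL quencher. Cleavage read as FRET fluorescence.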

Data set [6] has the same target. As to the kind of experiment: Inhibition of Clostridium botulinum BoNT/A light chain (1 to 425 amino acids) by LC-MS analysis.
Data set [7] is described as follows: Cytotoxicity against human induced pluripotent stem cell-derived neurons at 150 uM. To be noted: induced pluripotent stem cell-derived neuron.
Data set [8] has as its target Botulinum neurotoxin type A (Clostridium botulinum) (UniProt P0DPI0). The note with it: Hall A hyper. The source holds these as a separate data set.
Data set [9] has the same target. The note with it: Hall A hyper. The source holds these as a separate data set.

T1 sequence (P0DPI0 2-448 limits assumed): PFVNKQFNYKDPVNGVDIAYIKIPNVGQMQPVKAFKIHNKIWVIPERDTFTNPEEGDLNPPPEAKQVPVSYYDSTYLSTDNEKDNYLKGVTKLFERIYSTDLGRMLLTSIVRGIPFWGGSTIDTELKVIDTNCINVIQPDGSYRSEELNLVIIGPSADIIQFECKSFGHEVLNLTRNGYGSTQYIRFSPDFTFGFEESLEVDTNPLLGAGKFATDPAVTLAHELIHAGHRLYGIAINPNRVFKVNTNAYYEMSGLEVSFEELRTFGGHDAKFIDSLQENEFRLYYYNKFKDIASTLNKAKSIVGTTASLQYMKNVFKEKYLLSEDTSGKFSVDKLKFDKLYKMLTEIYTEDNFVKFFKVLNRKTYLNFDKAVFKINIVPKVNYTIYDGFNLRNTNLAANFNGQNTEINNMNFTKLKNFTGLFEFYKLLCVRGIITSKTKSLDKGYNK
Chain of Botulinum neurotoxin type A (Clostridium botulinum) (P0DPI0 2-448 limits assumed): as above

Molecule `O=C(CC(CC(=O)Nc1ccc(Br)cc1)c1ccc(Cl)cc1Cl)NOC(=O)NCc1ccccc1` (stereo not drawn) showed a pEC50 in data set [1] of 3.70. As for `O=C(CC(CCOCC12CC3CC(CC(Br)(C3)C1)C2)c1ccc(Cl)cc1Cl)NOC(=O)NCc1ccccc1` (stereo not drawn), the pEC50 in data set [1] was under 3.00. Take `O=C(CC(CCOCc1ccccc1)c1ccc(Cl)cc1Cl)NOC(=O)NCc1ccccc1` (stereo not drawn): in data set [2], the inhibition result was “inactive”. The Activity entry in data set [3] is given as “Toxic”.

Consider `O=C(CC(CCO)c1ccc(Cl)cc1Cl)NO` (stereo not drawn), for which the Activity entry in data set [4] is “Non-toxic”. In data set [5], `COc1cc(F)ccc1NC(=O)CC(CC(=O)NO)c1ccc(Cl)cc1Cl` (stereo not drawn) had a pIC50 of 5.96. This molecule also had a pKi in data set [6] of 6.00.

With `Cc1ccccc1NC(=O)CC(CC(=O)NO)c1ccc(Cl)cc1Cl` (stereo not drawn), in [5], the pIC50 is 5.70. Turning to `O=C(CC(CC(=O)NCCc1ccc(F)cc1)c1ccc(Cl)cc1Cl)NO` (stereo not drawn), the negative logarithm of the IC50 (pIC50) in data set [5] was 5.59. `Cc1ccccc1NC(=O)CC(CC(=O)NOC(=O)NCc1ccccc1)c1ccc(Cl)cc1Cl` (stereo not drawn): the pEC50 in data set [1] was 3.68. As for `O=C(CC(CCOCCc1ccc(F)cc1)c1ccc(Cl)cc1Cl)NO` (stereo not drawn), the negative-log IC50 (pIC50) in data set [5] was 6.01. The negative logarithm of the Ki (pKi) in [6] is 5.68.

Molecule `O=C(CC(CC(=O)NCCC1CC1)c1ccc(Cl)cc1Cl)NO` (stereo not drawn) had a pIC50 in data set [5] of 5.04. Molecule `COc1ccc(CCNC(=O)CC(CC(=O)NO)c2ccc(Cl)cc2Cl)cc1` (stereo not drawn) showed a pIC50 in data set [5] of 5.17. `O=C(CC(CCOCC12CC3CC(CC(Br)(C3)C1)C2)c1ccc(Cl)cc1Cl)NO` (stereo not drawn) gave a negative-log IC50 (pIC50) in data set [5] of 4.89.

Regarding `O=C(CC(CCOCCc1ccc(F)cc1)c1ccc(Cl)cc1Cl)NOC(=O)NCc1ccccc1` (stereo not drawn), in [2], the inhibition entry was “inactive”. Besides, the Activity result in data set [3] is on record as “Toxic”.

`C=CCOCCC(CC(=O)NO)c1ccc(Cl)cc1Cl` (stereo not drawn) had a negative logarithm of the IC50 (pIC50) in [5] of 5.27. As to `O=C(/C=C/c1ccc(Cl)cc1Cl)NOC(=O)NCc1ccccc1`, in data set [7], the Activity result is given as “Toxic”. Moreover, in data set [8], the inhibition entry is “inactive”.

On to `O=C(CC(CCOCc1ccccc1)c1ccc(Cl)cc1Cl)NO` (stereo not drawn), for which the negative logarithm of the IC50 (pIC50) in data set [5] is 5.54. `O=C(CC(CC(=O)Nc1ccc(Br)cc1)c1ccc(Cl)cc1Cl)NO` (stereo not drawn) gave a pIC50 in [5] of 5.19. With `O=C(CC(CCO)c1ccc(Cl)cc1Cl)NOC(=O)NCc1ccccc1` (stereo not drawn), the inhibition result in data set [9] is “Active”.
